Tested on: porcine parvovirus (PPV)
Test: PPV removal by peptide-resin columns from 7.5% human blood plasma
Assay type: binding, porcine parvovirus (PPV) NADL-2 strain
Conditions: Figure 3B
In short: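 Peptides on resin at 0.10 mmol/g dry resin with a four-unit ethylene oxide spacer; 0.5 ml settled resin in PBS per column; acetylated control. About 5 log₁₀ (MTT/ml) PPV was pumped at 0.1 ml/min. Fractions of 0.5 ml (one column volume) were titered by MTT assay on PK-13 cells. Clearance over five column volumes was expressed relative to a reference trimer ligand (100%). Duplicates.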

For YKLKYY, the “PPV clearance of the first five column volumes, ranking among ligands” value was “highest virus clearance”.

Reference: paper PMC4083586 (Biotechnology journal, 2011)
